Activity calls are given as the source filed them. The rule behind the calls is not given here.
Assays:
[1] = biological target: T1, Nuclear factor NF-kappa-B p105 subunit (Homo sapiens) (UniProt P19838); experiment: Binding affinity to 6His-tagged recombinant human NF-kappaB p50 N-terminal domain expressed in Escherichia coli BL21 (DE3) up to 50:1 compound to protein molar ratio after 2 hrs by mass spectrometric analysis
T1 sequence (whole entry): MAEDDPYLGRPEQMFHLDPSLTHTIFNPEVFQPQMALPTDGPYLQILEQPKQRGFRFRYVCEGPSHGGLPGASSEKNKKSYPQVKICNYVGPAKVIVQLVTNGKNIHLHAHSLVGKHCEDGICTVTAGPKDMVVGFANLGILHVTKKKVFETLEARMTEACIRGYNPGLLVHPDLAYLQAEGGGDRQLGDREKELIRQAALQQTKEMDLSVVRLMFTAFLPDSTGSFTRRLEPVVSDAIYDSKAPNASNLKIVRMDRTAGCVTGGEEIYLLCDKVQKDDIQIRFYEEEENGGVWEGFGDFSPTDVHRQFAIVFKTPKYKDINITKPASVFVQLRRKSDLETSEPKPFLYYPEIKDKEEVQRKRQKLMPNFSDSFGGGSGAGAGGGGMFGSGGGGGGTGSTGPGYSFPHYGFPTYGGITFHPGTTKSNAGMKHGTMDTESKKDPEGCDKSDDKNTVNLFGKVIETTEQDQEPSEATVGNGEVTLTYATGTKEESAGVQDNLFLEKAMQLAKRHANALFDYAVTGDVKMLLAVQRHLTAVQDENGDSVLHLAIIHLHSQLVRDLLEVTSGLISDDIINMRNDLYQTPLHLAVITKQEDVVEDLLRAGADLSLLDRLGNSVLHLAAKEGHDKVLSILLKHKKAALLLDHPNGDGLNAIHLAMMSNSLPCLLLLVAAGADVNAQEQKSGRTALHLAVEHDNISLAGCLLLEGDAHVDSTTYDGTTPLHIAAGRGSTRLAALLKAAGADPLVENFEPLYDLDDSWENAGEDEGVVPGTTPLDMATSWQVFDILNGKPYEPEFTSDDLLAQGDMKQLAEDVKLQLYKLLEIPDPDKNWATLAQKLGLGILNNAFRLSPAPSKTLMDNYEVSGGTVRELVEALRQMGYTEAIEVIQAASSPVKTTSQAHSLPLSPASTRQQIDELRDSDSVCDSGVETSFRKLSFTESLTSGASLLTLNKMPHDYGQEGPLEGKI
Procedure, shortened: (§1)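 Recombinant 6His-tagged p50 NTD (E. coli BL21(DE3), Ni-NTA then Superdex 200 gel filtration, dialysed into PBS) at 20 μM, incubated with compound in PBS with 1 mM EDTA, 10 μM β-mercaptoethanol, 5% glycerol (v/v), 37 °C, 2 h. Acetic acid quench, reversed-phase column, ESI-MS at m/z 500–3000. Reaction extent scored from adduct versus unbound protein across rising molar ratios.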

[2] = biological target: T1, Nuclear factor NF-kappa-B p105 subunit (Homo sapiens); experiment: Inhibition of TNF-alpha-stimulated NF-kappaB p50 (unknown origin) expressed in HEK293 cells at 1 to 100 uM preincubated for 4 hrs followed by TNF-alpha challenge measured after 24 hrs by secreted alkaline phosphatase reporter assay; type: cell-based
Procedure, shortened: (§2)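 HEK293 stably transfected with NF-κB/SEAP, grown in DMEM/10% FBS/500 μg/mL G418 and seeded at ~2 × 10^5 cells/well to ~70% confluence. Pretreated 4 h with rising compound concentrations or 0.05% DMSO, then TNF-α 10 ng/mL for 24 h. Secreted SEAP measured by kit, with TNF-α-induced untreated cells as 100%. Quadruplicates, mean; IC50 from the concentration curve.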

[3] = Cytotoxicity against human Jurkat T cells assessed as appearance of early apoptotic cells at 25 uM after 24 hrs by annexin V-FLUOS/propidium iodide staining-based flow cytometric analysis; type: cell-based
Procedure, shortened: (§3)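 Jurkat T lymphocytes kept at 37 °C, 5% CO2 in RPMI1640 with 10% FBS and 1% streptomycin/penicillin. Exposed to 25 μM compound for 24 h, then stained with annexin-V-FLUOS and propidium iodide and read by flow cytometry. Viable cells are negative for both stains.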

[4] = Cytotoxicity against human Jurkat T cells assessed as appearance of late apoptotic cells at 25 uM after 24 hrs by annexin V-FLUOS/propidium iodide staining-based flow cytometric analysis; type: cell-based; procedure, shortened: as §3
[5] = Cytotoxicity against human Jurkat T cells assessed as appearance of necrotic cells at 25 uM after 24 hrs by annexin V-FLUOS/propidium iodide staining-based flow cytometric analysis; type: cell-based; procedure, shortened: as §3
[6] = Cytotoxicity against human Jurkat T cells assessed as appearance of viable cells at 25 uM after 24 hrs by annexin V-FLUOS/propidium iodide staining-based flow cytometric analysis; type: cell-based; conditions: read-out: Activity; procedure, shortened: as §3
[7] = Cytotoxicity against human Jurkat T cells assessed as apoptosis after 24 hrs by annexin V-FLUOS/propidium iodide staining-based flow cytometric analysis; type: cell-based; procedure, shortened: as §3
[8] = biological target: T1, Nuclear factor NF-kappa-B p105 subunit (Homo sapiens); experiment: Binding affinity to 6His-tagged recombinant human NF-kappaB p50 N-terminal domain expressed in Escherichia coli BL21 (DE3) up to 10:1 compound to protein molar ratio after 2 hrs by mass spectrometric analysis; procedure, shortened: as §1
[9] = biological target: T1, Nuclear factor NF-kappa-B p105 subunit (Homo sapiens); experiment: (§4) Inhibition of TNF-alpha-stimulated NF-kappaB p50 (unknown origin) expressed in HEK293 cells preincubated for 4 hrs followed by TNF-alpha challenge measured after 24 hrs by secreted alkaline phosphatase reporter assay; type: cell-based; procedure, shortened: as §2
[10] = biological target: T1, Nuclear factor NF-kappa-B p105 subunit (Homo sapiens); experiment: Binding affinity to 6His-tagged recombinant human NF-kappaB p50 N-terminal domain expressed in Escherichia coli BL21 (DE3) at 4:1 compound to protein molar ratio after 2 hrs by mass spectrometric analysis; procedure, shortened: as §1
[11] = biological target: T2, Nuclear factor NF-kappa-B p105 subunit (Homo sapiens, UniProt P19838); experiment: as §4; type: cell-based; procedure, shortened: as §2
T2 sequence (P19838 whole entry): T1 sequence (whole entry)

SMILES	Activity [1]	inhibition [2]	Activity [3] [%]	Activity [4] [%]	Activity [5] [%]	viability at 24 h, 25 µM [6] [%]	Activity [7]	Activity [8]	inhibition [9]	Activity [10]	IC50 [11] [µM]
C=C1CC[C@@H]2[C@](C)(CO)[C@H](O)CC[C@@]2(C)[C@@H]1/C=C/C1=CCOC1=O	Active	inactive	10.89	1.31	0.25	87.5	–	–	–	–	–
C=C1CC[C@@H]2[C@](C)(CO[C@@H]3O[C@H](CO)[C@@H](O)[C@H](O)[C@H]3O)CCC[C@@]2(C)[C@@H]1CCC1=CCOC1=O [NEOANDROGRAPHOLIDE]	–	–	–	–	–	–	Non-toxic	inactive	inactive	–	–
C=C1CC[C@@H]2[C@](C)(COC(C)=O)[C@H](OC(C)=O)CC[C@@]2(C)[C@@H]1C/C=C1\C=COC1=O	–	–	38.24	47.95	0.24	13.6	–	–	–	Active	11.1
C=C1CC[C@@H]2[C@](C)(CO)[C@H](O)CC[C@@]2(C)[C@@H]1C/C=C1/C(=O)OC[C@H]1O [ANDROGRAPHOLIDE]	–	–	35.3	9.1	1.39	54.2	–	–	–	–	49.6
C[C@]1(CO)[C@H]2CCC(=O)[C@@H](C/C=C3/SC(=S)NC3=O)[C@]2(C)CC[C@H]1O	–	inactive	6.91	7.96	1.05	84.1	–	inactive	–	–	–
C=C1CC[C@@H]2[C@](C)(CO)[C@H](O)CC[C@@]2(C)[C@@H]1C/C=C1\C=COC1=O	–	inactive	15.55	1.57	0.3	82.6	–	inactive	–	–	–
C=C1CC[C@@H]2[C@](C)(CO)[C@H](O)CC[C@@]2(C)[C@@H]1CCC1=CCOC1=O [DEOXYANDROGRAPHOLIDE]	–	–	–	–	–	–	Non-toxic	inactive	inactive	–	–
C[C@]1(CO)[C@H]2CCC(=O)[C@@H](C/C=C3\CCOC3=O)[C@]2(C)CC[C@H]1O	–	inactive	6.29	5.52	0.33	87.9	–	inactive	–	–	–
